Experiments:
[1] = Binding affinity to HCV 29-mer 2A RNA by MS based binding assay; set-up: species or system Hepacivirus hominis
[2] = Binding affinity to HCV 40-mer RNA by MS based binding assay; set-up: species or system Hepacivirus hominis
[3] = test system: Hepatitis C virus; experiment: Reduction of HCV RNA levels by HCV replicon assay; type: functional, organism-based, Hepacivirus hominis
How it was run: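 HCV replicon cells treated with compound; intracellular HCV RNA levels quantified by RT-PCR.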

[4] = Cytotoxicity against Huh7 cells by MTT assay; type: cell-based, Huh-7; conditions: human
How it was run: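 Huh-7 cells; viability read by MTT; 50% cytotoxic concentration (CC50) reported.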

Kd [1] [µM]	Kd [2] [µM]	EC50 [3] [µM]	Structure (SMILES)	CC50 [4] [µM]
> 200	–	–	COc1cccc2c1nc(N)n2CCCN(C)C	–
50	–	–	COc1cccc2nc(N)n(CCCN(C)C)c12	–
48	–	–	CC(C)CCOc1ccc2nc(N)n(CCCN(C)C)c2c1	–
99	–	–	CN(C)CCCn1c(N)nc2ccc(OCc3ccccc3)cc21	–
8	–	–	CN(C)CCCn1c(N)nc2ccc(OCCN(C)C)cc21	–
–	0.86	3.9	CN(C)CCCn1c(N)nc2ccc3c(c21)CC(CN(C)C)CO3 (stereo not given)	> 100
> 200	–	–	CCCCN(CCCC)CCCn1c(N)nc2ccccc21	–
100	> 100	–	CN(C)CCCn1c(N)nc2ccccc21	> 100
> 100	–	–	CN(C)CCCOc1ccc2ncn(CCCN(C)C)c2c1	–
40	–	–	COc1ccc2nc(N)n(CCCN(C)C)c2c1	–
125	–	–	Nc1nc2ccccc2n1CCCN1CCCC1	–
–	1.7	1.5	CN(C)CCCn1c(N)nc2ccc3c(c21)CC(CN(C)C)O3 (stereo not given)	> 100
–	3.5	29	CN(C)CCCOc1ccc2nc3n(c2c1)CC(CN(C)C)CN3 (stereo not given)	> 100
> 200	–	–	Nc1nc2ccccc2n1CCCN1CCOCC1	–
7	–	–	CN(C)CCCCOc1ccc2nc(N)n(CCCN(C)C)c2c1	–
> 100	–	–	CN(C)CCCOc1ccc2c(c1)nc(N)n2CCCN(C)C	–
130	–	–	CCN(CC)CCCn1c(N)nc2ccccc21	–
10	17	37	CN(C)CCCOc1ccc2nc(N)n(CCCN(C)C)c2c1	> 100
> 200	–	–	CCCn1c(N)nc2ccccc21	–
> 200	–	–	COc1ccc2c(c1)nc(N)n2CCCN(C)C	–
> 100	–	–	CN(C)CCCOc1ccc2nc(N)[nH]c2c1	–
–	0.72	5.4	CN(C)CC1COc2ccc3nc4n(c3c2C1)CC(CN(C)C)CN4 (stereo not given)	> 100

— ChEMBL document CHEMBL1139463, “SAR by MS: discovery of a new class of RNA-binding small molecules for the hepatitis C virus: internal ribosome entry site IIA subdomain” (J Med Chem, 2005)
